Source: ChEMBL document CHEMBL3244174, “Synthesis and biological activity of some new furan quaternary salts” (J Med Chem, 1977)
Values after ≈ are worked out from the molar mass of the structure shown.

Tests used:
Candida albicans = assay: Antifungal activity against Candida albicans SKF 2270 assessed as growth inhibition by agar dilution method; type: functional
Cryptococcus neoformans = assay: Antifungal activity against Cryptococcus neoformans 103 assessed as growth inhibition by agar dilution method; type: functional
[1] = tested on: Trichophyton mentagrophytes; assay: Antifungal activity against Trichophyton mentagrophytes A-280 USPHS assessed as growth inhibition by agar dilution method; type: functional
Trichophyton rubrum = assay: Antifungal activity against Trichophyton rubrum 252 CSTM assessed as growth inhibition by agar dilution method; type: functional
Microsporum canis = assay: Antifungal activity against Microsporum canis VM-200 USPHS assessed as growth inhibition by agar dilution method; type: functional
Nannizzia gypsea = assay: Antifungal activity against Microsporum gypseum 153 CSTM assessed as growth inhibition by agar dilution method; type: functional
Histoplasma capsulatum = assay: Antifungal activity against Histoplasma capsulatum RNSH Hi-70 1/2 assessed as growth inhibition by agar dilution method; type: functional
Staphylococcus aureus = assay: Antibacterial activity against Staphylococcus aureus ATCC 6538 assessed as growth inhibition after 24 hrs by dilution tube method; type: functional; details: ATCC 6538, 24 h
Procedure, shortened: (§1)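 Broth tube dilution in Tryptone Soya Broth, duplicate tubes at each concentration. MIC (μg/ml) was the highest dilution preventing visible growth. Nitrofurantoin run under the same conditions.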

Enterococcus faecalis = assay: Antibacterial activity against Streptococcus faecalis ATCC 10541 assessed as growth inhibition after 24 hrs by dilution tube method; type: functional; details: ATCC 10541, 24 h; procedure, shortened: as §1
Pseudomonas aeruginosa = assay: Antibacterial activity against Pseudomonas aeruginosa ATCC 10145 assessed as growth inhibition after 24 hrs by dilution tube method; type: functional; details: ATCC 10145, 24 h; procedure, shortened: as §1
Klebsiella pneumoniae = assay: Antibacterial activity against Klebsiella pneumoniae ATCC 10031 assessed as growth inhibition after 24 hrs by dilution tube method; type: functional; details: ATCC 10031, 24 h; procedure, shortened: as §1
Salmonella typhi = assay: Antibacterial activity against Salmonella typhi 115 assessed as growth inhibition after 24 hrs by dilution tube method; type: functional, Salmonella enterica subsp. enterica serovar Typhi; details: Salmonella enterica, 115, 24 h
Procedure, shortened: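 Dilution tube method in Tryptone Soya Broth; MIC (μg/ml) taken as highest dilution preventing visible growth; duplicates at every concentration; nitrofurantoin reference run under same conditions.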

[2] = tested on: Agrobacterium tumefaciens; assay: Antibacterial activity against Agrobacterium tumefaciens NRRL B-36 assessed as growth inhibition after 24 hrs by dilution tube method; type: functional; details: NRRL B-36, 24 h; procedure, shortened: as §1
Escherichia coli = assay: Antibacterial activity against Escherichia coli 114 assessed as growth inhibition after 24 hrs by dilution tube method; type: functional; details: Escherichia coli, 114, 24 h; procedure, shortened: as §1
[3] = tested on: Mycobacterium tuberculosis; assay: Antibacterial activity against Mycobacterium tuberculosis H37Rv assessed as growth inhibition by serial dilution method; type: functional
Procedure, shortened: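 M. tuberculosis H37Rv maintained on Lowenstein–Jensen medium; tested in Youman's medium by serial dilution.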

SMILES | MIC (Candida albicans) [mg/L] | MIC (Cryptococcus neoformans) [mg/L] | MIC [1] [mg/L] | MIC (Trichophyton rubrum) [mg/L] | MIC (Microsporum canis) [mg/L] | MIC (Nannizzia gypsea) [mg/L] | MIC (Histoplasma capsulatum) [mg/L] | MIC (Staphylococcus aureus) [mg/L] | MIC (Enterococcus faecalis) [mg/L] | MIC (Pseudomonas aeruginosa) [mg/L] | MIC (Klebsiella pneumoniae) [mg/L] | MIC (Salmonella typhi) [mg/L] | MIC [2] [mg/L] | MIC (Escherichia coli) [mg/L] | MIC [3] [mg/L]
C[N+](C)(CCCOc1c(Br)cc(Br)cc1Br)Cc1ccc([N+](=O)[O-])o1.[Br-] | > 200 | 200 | > 200 | > 200 | > 200 | > 200 | 200 | 50 | 200 | 25 | 25 | > 200 | 100 | > 200 | 50
C[N+](C)(CCCOc1c(Br)cc(Br)cc1Br)Cc1ccc(Br)o1.[Br-] | > 200 | 50 | > 200 | > 200 | > 200 | > 200 | > 200 | 10 | 25 | 4 | 7.5 | 100 | 50 | > 200 | 10
C[N+](C)(CCCCCOc1ccc(Cl)cc1Cl)Cc1ccc(Br)o1.[Br-] | > 200 | 50 | > 200 | > 200 | 50 | > 200 | 100 | 25 | 50 | 10 | 25 | > 200 | 50 | > 200 | 
C[N+](C)(CCCCCCOc1c(Br)cc(Br)cc1Br)Cc1ccco1.[Br-] | 50 | 25 | 100 | 100 | 100 | 100 | 50 | 25 | 25 | 5 | 7.5 | > 200 | 50 | > 200 | 25
Cc1cc(OCCCCCCC[N+](C)(C)Cc2ccc([N+](=O)[O-])o2)c(C(C)C)cc1Cl.[Br-] | > 200 | 4 | > 200 | > 200 | > 200 | > 200 | > 200 | 4 | 3 | 2 | 3 | > 200 | 7.5 | > 200 | 5
C[N+](C)(CCCCCOc1c(Br)cc(Br)cc1Br)Cc1ccco1.[Br-] | 100 | 25 | 100 | > 200 | 100 | 100 | 50 | 25 | 50 | 25 | 25 | > 200 | 100 | > 200 | 25
Cc1cc(OCCCCCCCCCC[N+](C)(C)Cc2ccc(Br)o2)c(C(C)C)cc1Cl.[Br-] | > 200 | 100 |  | > 200 | 100 | > 200 | 100 | 25 | 50 | 25 |  | > 200 | > 200 | > 200 | 
C[N+](C)(CCCCCOc1ccc(Cl)cc1)Cc1ccc(Br)o1.[Br-] | > 200 | > 200 | > 200 | > 200 | 100 | > 200 | > 200 | 50 | 100 | 25 | 50 | > 200 | > 200 | > 200 | 
C[C@@H]1[C@H](O)[C@@H](C)/C=C/C=C/C=C/C=C/C=C/C=C/C=C/[C@H](O[C@@H]2O[C@H](C)[C@@H](O)[C@H](N)[C@@H]2O)C[C@@H]2O[C@](O)(C[C@@H](O)C[C@@H](O)[C@H](O)CC[C@@H](O)C[C@@H](O)CC(=O)O[C@H]1C)C[C@H](O)[C@H]2C(=O)O [AMPHOTERICIN B] | 2.5 (≈ 2.71 µM) |  | 10 (≈ 10.8 µM) | 10 (≈ 10.8 µM) | 5 (≈ 5.41 µM) | 10 (≈ 10.8 µM) | 0.5 (≈ 0.541 µM) |  |  |  |  |  |  |  | 
O=C1CN(/N=C/c2ccc([N+](=O)[O-])o2)C(=O)N1 [NITROFURANTOIN] |  |  |  |  |  |  |  | 25 (≈ 105 µM) | 100 (≈ 420 µM) | 2.5 (≈ 10.5 µM) | 5 (≈ 21 µM) | 25 (≈ 105 µM) | 25 (≈ 105 µM) | 25 (≈ 105 µM) | 
